Measured values from ChEMBL document CHEMBL3351278, “Pyridine-3-carboxamide-6-yl-ureas as novel inhibitors of bacterial DNA gyrase: structure based design, synthesis, SAR and antimicrobial activity” (Eur J Med Chem, 2014).
Values after ≈ are worked out from the molar mass of the structure shown.

Legend:
[1] = molecular target: DNA gyrase (Escherichia coli, UniProt P0AES4+P0AES6); test: Inhibition of Escherichia coli GyrB A2B2 subunits assessed reduction in DNA supercoiling activity by malachite green dye based by spectrophotometry; assay type: protein-complex assay
Outline: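 Inhibition was measured as loss of ATPase activity of the E. coli GyrB enzyme and reported as IC50.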

[2] = tested on: Staphylococcus aureus; test: Antibacterial activity against Staphylococcus aureus ATCC 29213 incubated for 24 hrs by broth microdilution method; assay type: functional; conditions: ATCC 29213, 24 h
[3] = tested on: Enterococcus faecalis; test: Antibacterial activity against Enterococcus faecalis ATCC 29212 incubated for 24 hrs by broth microdilution method; assay type: functional; conditions: ATCC 29212, 24 h
[4] = tested on: Streptococcus pyogenes; test: Antibacterial activity against Streptococcus pyogenes ATCC 51339 incubated for 24 hrs by broth microdilution method; assay type: functional; conditions: ATCC 51339, 24 h
[5] = tested on: Haemophilus influenzae; test: Antibacterial activity against Haemophilus influenzae ATCC 49247 incubated for 24 hrs by broth microdilution method; assay type: functional; conditions: ATCC 49247, 24 h
[6] = tested on: Staphylococcus aureus; test: Antibacterial activity against Staphylococcus aureus ATCC 29213 incubated for 24 hrs in presence of 50% horse serum by broth microdilution method; assay type: functional; conditions: ATCC 29213, 24 h
[7] = tested on: Staphylococcus aureus; test: Potency shift, ratio of MIC against Staphylococcus aureus ATCC 29213 in presence of 50% horse serum to MIC against taphylococcus aureus ATCC 29213 in absence of 50% horse serum; assay type: functional
[8] = Retention time of the compound by HPLC method; assay type: physicochemical
[9] = tested on: Staphylococcus aureus; test: Antibacterial activity against Staphylococcus aureus ATCC 29213 expressing GyrB T173N mutant incubated for 24 hrs by broth microdilution method; assay type: functional; conditions: ATCC 29213, 24 h
[10] = tested on: Streptococcus pyogenes; test: Antibacterial activity against Streptococcus pyogenes ATCC 51339 expressing ParE A53S mutant incubated for 24 hrs by broth microdilution method; assay type: functional; conditions: ATCC 51339, 24 h
[11] = tested on: Staphylococcus aureus; test: Antibacterial activity against Staphylococcus aureus ATCC 29213 expressing GyrB T173N and ParE T167N mutant incubated for 24 hrs by broth microdilution method; assay type: functional; conditions: ATCC 29213, 24 h
[12] = tested on: Staphylococcus epidermidis; test: Antibacterial activity against Staphylococcus epidermidis ATCC 12228 incubated for 24 hrs by broth microdilution method; assay type: functional; conditions: ATCC 12228, 24 h
[13] = tested on: Streptococcus pneumoniae; test: Antibacterial activity against Streptococcus pneumoniae ATCC 49616 incubated for 24 hrs by broth microdilution method; assay type: functional; conditions: ATCC 49616, 24 h
[14] = tested on: Escherichia coli; test: Antibacterial activity against Escherichia coli ATCC 25922 incubated for 24 hrs by broth microdilution method; assay type: functional; conditions: ATCC 25922, 24 h
[15] = tested on: Escherichia coli; test: Antibacterial activity against Escherichia coli N43 expressing efflux pump mutant incubated for 24 hrs by broth microdilution method; assay type: functional; conditions: N43, 24 h
[16] = molecular target: DNA gyrase subunit B (Staphylococcus aureus, UniProt P0A0K8); test: Inhibition of Staphylococcus aureus GyrB assessed reduction in DNA supercoiling activity by malachite green dye based by spectrophotometry
[17] = molecular target: DNA topoisomerase 4 subunit B (Staphylococcus aureus, UniProt P0C1S7); test: Inhibition of Staphylococcus aureus ParE
[18] = molecular target: DNA topoisomerase 4 subunit B (Escherichia coli K-12, UniProt P20083); test: Inhibition of Escherichia coli ParE

Structure (SMILES) | IC50 [1] [nM] | MIC [2] [µg/mL] | MIC [3] [µg/mL] | MIC [4] [µg/mL] | MIC [5] [µg/mL] | MIC [6] [µg/mL] | Ratio [7] | Retention_time [8] [min] | MIC [9] [µg/mL] | MIC [10] [µg/mL] | MIC [11] [µg/mL] | MIC [12] [µg/mL] | MIC [13] [µg/mL] | MIC [14] [µg/mL] | MIC [15] [µg/mL] | IC50 [16] [nM] | IC50 [17] [nM] | IC50 [18] [nM]
CCNC(=O)Nc1cc(Nc2cccnc2)c(C(=O)Nc2ccccc2)cn1 | 430 | 1 (≈ 2.66 µM) | 0.25 (≈ 0.664 µM) | 1 (≈ 2.66 µM) | > 64 | 2 | 2 | 1.46 |  |  |  |  |  |  |  |  |  | 
CCNC(=O)Nc1cc(-n2cccn2)c(C(=O)Nc2cccc(Cl)c2)cn1 | 2960 | 8 (≈ 20.8 µM) | 1 (≈ 2.6 µM) | 4 (≈ 10.4 µM) | > 64 |  |  | 1.83 | 32 (≈ 83.2 µM) | 16 (≈ 41.6 µM) | > 64 | 2 (≈ 5.2 µM) | 1 (≈ 2.6 µM) | > 64 | 32 (≈ 83.2 µM) |  |  | 
CCNC(=O)Nc1cc(Nc2ccccc2)c(C(=O)Nc2ccccc2)cn1 | 40 | 1 (≈ 2.66 µM) | 0.25 (≈ 0.666 µM) | 2 (≈ 5.33 µM) | > 64 |  |  | 1.58 | 2 (≈ 5.33 µM) | 16 (≈ 42.6 µM) | > 64 | 0.25 (≈ 0.666 µM) | 1 (≈ 2.66 µM) | > 64 | 8 (≈ 21.3 µM) |  |  | 
CCNC(=O)Nc1cc(Nc2ccccc2)c(C(=O)Nc2cccc(C)c2)cn1 | 140 | 1 (≈ 2.57 µM) | 0.125 (≈ 0.321 µM) | 2 (≈ 5.14 µM) | > 64 |  |  | 1.68 | > 64 | > 64 | > 64 | 0.5 (≈ 1.28 µM) | 0.5 (≈ 1.28 µM) | > 64 | > 64 |  |  | 
CCNC(=O)Nc1cc(Nc2ccccc2)c(C(=O)Nc2cccnc2)cn1 | 170 | 1 (≈ 2.66 µM) | 0.125 (≈ 0.332 µM) | 1 (≈ 2.66 µM) | > 64 | 4 | 4 | 1.36 | 4 (≈ 10.6 µM) | 2 (≈ 5.31 µM) | > 64 | 0.25 (≈ 0.664 µM) | 0.25 (≈ 0.664 µM) | > 64 | 8 (≈ 21.3 µM) |  |  | 
CCNC(=O)Nc1cc(Nc2ccccc2)c(C(=O)Nc2ccc(N3CCOCC3)nc2)cn1 | 110 | 2 (≈ 4.33 µM) | 0.25 (≈ 0.542 µM) | 1 (≈ 2.17 µM) | > 64 | 16 | 8 | 1.47 | > 64 | 4 (≈ 8.67 µM) | > 64 | 1 (≈ 2.17 µM) | 0.5 (≈ 1.08 µM) | > 64 | > 64 |  |  | 
CCNC(=O)Nc1cc(Nc2ccccc2)c(C(=O)Nc2ccc(NC(C)=O)nc2)cn1 | 39 | 2 (≈ 4.61 µM) | 0.125 (≈ 0.288 µM) | 0.5 (≈ 1.15 µM) | > 64 | 8 | 4 | 1.45 | > 64 | 2 (≈ 4.61 µM) | > 64 | 0.25 (≈ 0.577 µM) | 0.125 (≈ 0.288 µM) | > 64 | > 64 |  |  | 
CCNC(=O)Nc1cc(Nc2ccc(O)cc2)c(C(=O)Nc2cccnc2)cn1 | 28 | 8 (≈ 20.4 µM) |  |  |  |  |  |  |  |  |  |  |  | > 64 |  | 24 | 86 | 940
CCNC(=O)Nc1cc(Nc2cccc(O)c2)c(C(=O)Nc2cccnc2)cn1 | 36 |  |  |  |  |  |  |  |  |  |  |  |  | > 64 |  |  |  | 780
CCNC(=O)Nc1cc(Nc2ccc(OC)cc2OC)c(C(=O)Nc2cccnc2)cn1 | 46 | 1 (≈ 2.29 µM) |  |  |  |  |  |  |  |  |  |  |  | > 64 |  | 41 | 800 | 42000
